Experiment [1] deals with MAP kinase-interacting serine/threonine-protein kinase 1 (Homo sapiens) (UniProt Q9BUB5). Put plainly: Inhibition of human MNK1 assessed as decrease in substrate phosphorylation using 5FAM-KKKVSRSGLYRSPSMPENLNRPR-COOH as substrate preincubated for 15 mins followed by substrate addition in presence of 1mM of ATP and measured after 45 mins by microplate reader analysis. To be noted: time 60.0 min. In outline: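 MNK1 at 440 ng/mL was preincubated 15 min with 1 µM compound in 100 mM HEPES pH 7.4, 0.003% Brij-35, 0.004% Tween-20, 1 mM DTT. Then 1 mM ATP, 1.5 µM FL-Peptide 10 and 10 mM MgCl2 were added for 45 min. Mobility-shift read.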

Experiment [2] deals with Epidermal growth factor receptor (Homo sapiens), P00533 [L858R]. In words: Inhibition of human EGFR L858R mutant assessed as decrease in substrate phosphorylation using Srctide as substrate preincubated for 15 mins followed by substrate addition in presence of 1mM of ATP and measured after 45 mins by microplate reader analysis. Particulars: time 60.0 min. In outline: (§1)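 Panel format: compound at 1 µM final was preincubated 15 min with kinase in 20 mM HEPES pH 7.4, 5 mM MgCl2, 1 mM MnCl2, 0.003% Brij-35, 0.004% Tween-20, 2 mM DTT. ATP (1 mM) and Srctide (1.5 µM) were then added for 45 min. EDTA stop; mobility-shift read, ex 488/em 530 nm.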

The subject of experiment [3] is Epidermal growth factor receptor (Homo sapiens), P00533 [UNDEFINED MUTATION]. In words: Inhibition of human EGFR d746-750/T790M/C797S mutant assessed as decrease in substrate phosphorylation using Srctide as substrate preincubated for 15 mins followed by substrate addition in presence of 1mM of ATP and measured after 45 mins by microplate reader analysis. Particulars: time 60.0 min. In outline: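 Compound at 1 µM final, 15 min preincubation with mutant EGFR in mutant-EGFR buffer (5 mM MgCl2, 1 mM MnCl2) at 200 ng/mL for T790M/C797S/L858R, 180 ng/mL for d746-750/T790M, and 350 ng/mL for d746-750/T790M/C797S. Then 1 mM ATP plus 1.5 µM Srctide for 45 min. Mobility-shift read.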

Experiment [4] deals with Epidermal growth factor receptor (Homo sapiens) (UniProt P00533). In words: Inhibition of wild type human EGFR assessed as decrease in substrate phosphorylation using Srctide as substrate preincubated for 15 mins followed by substrate addition in presence of 1mM of ATP and measured after 45 mins by microplate reader analysis. Particulars: time 60.0 min. The method in brief:
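Wild-type EGFR at 800 ng/mL was preincubated 15 min with 1 µM compound in 100 mM HEPES pH 7.4, 0.003% Brij-35, 0.004% Tween-20, 1 mM DTT. Then 1 mM ATP, 1.5 µM Srctide, 10 mM MgCl2 and 10 mM MnCl2 were added for 45 min. Mobility-shift read.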

The target of experiment [5] is T1, Epidermal growth factor receptor (Homo sapiens, UniProt P00533, C797S/L858R/T790M). In words: Inhibition of N-terminal His6-tagged human EGFR L858R/T790M/C797S mutant expressed in Sf9 cells assessed as decrease in substrate phosphorylation using Ulight-JAK1 peptide as substrate incubated for 1.5 hrs in presence of ATP by TR-FRET based LANCE Ultra kinase assay. In outline:
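LANCE Ultra TR-FRET assay with 0.25 nM EGFR_TM, 1 µM ATP, 50 nM ULight-JAK1 peptide, 50 mM HEPES pH 7.5, 10 mM MgCl2, 5 mM MnCl2, 1 mM DTT, 0.015% Brij35, 5% DMSO, 1.5 h at 23°C. EDTA stop, Eu-anti-pTyr PT66, 1 h. Signal is the 665/620 nm ratio, normalised to no-protein controls. IC50 from a four-parameter fit, otherwise % inhibition at the top concentration.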
Background: TR-FRET usually uses a lanthanide donor and a delayed reading to cut background.

Experiment [6] concerns Epidermal growth factor receptor (Homo sapiens), P00533 [L858R,C775S]. Put plainly: Binding affinity to N-terminal His6-tagged human EGFR L858R/C775S mutant expressed in Sf9 cells at pH 7.4 assessed as covalent adduct at +277 Da formation at 0.3 to 1 uM incubated for 1 hrs by LC-MS analysis. Particulars: dose 0.3-1 µM. The method in brief: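 EGFR (694-1022) L858R or L858R/C775S as N-terminal His-GST fusions from Sf9 cells, purified by Ni affinity then SEC. Each protein at 0.5 mg/ml was incubated with compound (0.3, 1 or 3 µM) in 20 mM Tris-HCl pH 7.5, 150 mM NaCl, 1 mM TCEP, 5% glycerol, 1 h at room temperature. SDS was added to 1% final, samples boiled 95°C 10 min, then UHPLC-MS.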

Experiment [7] addresses T1, Epidermal growth factor receptor. In words: Inhibition of N-terminal His6-tagged human EGFR L858R/T790M/C797S mutant expressed in Sf9 cells assessed as decrease in substrate phosphorylation using Srctide as substrate preincubated for 20 mins followed by substrate addition in presence of 1mM of ATP and measured after 45 mins by microplate reader analysis. The method in brief:
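Compound in DMSO was preincubated 0, 20 or 60 min with 250 pg/µL EGFR_TM (residues 694-1022) in 20 mM HEPES pH 7.4, 5 mM MgCl2, 1 mM MnCl2, 0.003% Brij-35, 0.004% Tween-20, 2 mM DTT. […] EDTA stop; phosphorylation read by mobility-shift chip, ex 488/em 530 nm.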

For experiment [8] the target is unchanged. Put plainly: Inhibition of N-terminal His6-tagged human EGFR L858R/T790M/C797S mutant expressed in Sf9 cells assessed as decrease in substrate phosphorylation using Srctide as substrate preincubated for 60 mins followed by substrate addition in presence of 5uM of ATP and measured after 45 mins by microplate reader analysis.
Experiment [9] has the same target. In words: Inhibition of N-terminal His6-tagged human EGFR L858R/T790M/C797S mutant expressed in Sf9 cells assessed as decrease in substrate phosphorylation incubated for 45 mins using Srctide as substrate in presence of 5uM of ATP by microplate reader analysis.
The subject of experiment [10] is Epidermal growth factor receptor (Homo sapiens), P00533 [UNDEFINED MUTATION]. Put plainly: Inhibition of human EGFR d746-750 mutant assessed as decrease in substrate phosphorylation using Srctide as substrate preincubated for 15 mins followed by substrate addition in presence of 1mM of ATP and measured after 45 mins by microplate reader analysis. Particulars: time 60.0 min. In outline:
as §1

Drawing on ChEMBL document CHEMBL5329221, “A covalent fragment-based strategy targeting a novel cysteine to inhibit activity of mutant EGFR kinase” (RSC Med Chem, 2023), this text covers inhibition, IC50 and Activity for one compound.

Molecules are shown by their SMILES. Calls of active or inactive are those of the source. The rule behind the calls is not given here.

In general, inhibition refers to the drop in the measured response relative to a control, in per cent. For orientation: IC50 means the concentration that inhibits the measured activity by half.

MAP kinase-interacting serine/threonine-protein kinase 1 (Homo sapiens), sequence (Q9BUB5 whole entry, looked up): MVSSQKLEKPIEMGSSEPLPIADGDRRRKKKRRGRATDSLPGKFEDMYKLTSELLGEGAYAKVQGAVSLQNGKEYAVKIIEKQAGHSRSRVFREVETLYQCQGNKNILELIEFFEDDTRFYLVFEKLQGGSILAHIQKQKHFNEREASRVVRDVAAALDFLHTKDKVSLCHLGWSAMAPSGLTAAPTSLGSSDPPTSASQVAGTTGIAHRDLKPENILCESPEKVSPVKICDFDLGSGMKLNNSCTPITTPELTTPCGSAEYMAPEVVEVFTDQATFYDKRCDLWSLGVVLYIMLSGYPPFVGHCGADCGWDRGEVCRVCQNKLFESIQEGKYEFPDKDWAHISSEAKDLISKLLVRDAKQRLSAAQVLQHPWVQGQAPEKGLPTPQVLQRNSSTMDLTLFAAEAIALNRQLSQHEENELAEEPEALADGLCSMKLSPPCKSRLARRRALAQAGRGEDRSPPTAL

In the case of `C=CC(=O)Nc1cc(-c2cn(C)c3ccccc23)ncn1`, the inhibition in experiment [1] was 26.5%; in experiment [2] it was greater than 80%; in [3], greater than 80%; in experiment [4] it was greater than 80%; in experiment [10], greater than 80%. Also, the IC50 in experiment [5] was 900 nM; in experiment [7] it was 251 nM; in [8] it was 167 nM; in [9], 599 nM. Moreover, the outcome in [6] was Active.
